NPY-Y1 PAM-ag – human NPY-Y1 potentiation or agonism, primary screen | P25929 | NPY-Y1 expressing cells, potentiator/agonist activation | activation, % at 3.6 µM | 220,000 tested, 0.37% active; in the data active means activation above about 33%, passing the limit was not always enough;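 further: cells stimulated with NPY at EC10 then isoproterenol at EC100; 0% = low agonist plus stimulus and 100% = saturating agonist plus stimulus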
NPY2 pot ag – human NPY-Y2 potentiation or agonism, primary screen; 220,000 tested, 0.45% active; cells expressing NPY-Y2, potentiator/agonist read-out; activation, % at 3.6 µM; P49146; in the data active means activation above about 27%;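 further: cells stimulated with NPY near EC25 plus isoproterenol at EC100; 0% = vehicle plus submaximal agonist and 100% = vehicle plus saturating agonist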
Target sequence (P49146 whole entry, looked up): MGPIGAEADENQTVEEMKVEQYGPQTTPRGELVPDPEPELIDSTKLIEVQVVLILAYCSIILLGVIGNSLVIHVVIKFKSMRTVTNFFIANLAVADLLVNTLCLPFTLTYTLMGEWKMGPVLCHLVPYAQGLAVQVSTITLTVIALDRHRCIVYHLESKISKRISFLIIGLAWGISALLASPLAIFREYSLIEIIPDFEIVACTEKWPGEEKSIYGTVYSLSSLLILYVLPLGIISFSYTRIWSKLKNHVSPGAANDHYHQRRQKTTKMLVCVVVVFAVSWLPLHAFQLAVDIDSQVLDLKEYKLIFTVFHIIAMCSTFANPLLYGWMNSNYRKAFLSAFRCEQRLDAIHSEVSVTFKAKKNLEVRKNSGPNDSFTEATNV
Tb hexokinase – T. brucei hexokinase 1 inhibition; recombinant TbHK1, G6PDH-coupled NADH A340; inhibition, % at 10 µM; 220,000 tested, 0.11% active; AID 1430;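 active means inhibition of 50% or more in the single-dose primary screen; inactive means inhibition below 50%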
NPY-Y2 antag – NPY-Y2 (human) receptor antagonism | P49146 | NPY-Y2 expressing cells, antagonist mode | inhibition, % at 2.7 µM | 140,000 tested, 0.99% active | AID 793; in the data active means inhibition above about 17%;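 further: 0% = vehicle with agonist challenge and 100% = reference antagonist with challenge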
m-calpain inh – inhibitors of pig calpain II. purified calpain II, fluorogenic peptide substrate, 30 min. inhibition, % at 16 µM. 220,000 tested, 0.37% active. AID 1236;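 active means inhibition above about 50%, limit read from the data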
NPY Y1 blocker – NPY-Y1 (human) receptor antagonism; AID 1040; P25929; inhibition, % at 3.6 µM; 200,000 tested, 1% active; HEK293-CNG Y1 cells, membrane potential fluorescence; NPY at EC95, then isoproterenol;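 active means inhibition above the campaign mean inhibition of all tested compounds plus 3 SD, cut at about 20% in these data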;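 further: 0% = DMSO wells given NPY plus isoproterenol and 100% = isoproterenol alone without NPY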
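Test system – HEK293 Y1/CNG channel cell line · Also added – NPY agonist 25 nM, then isoproterenol 1 µM plus Ro 20-1724 25 µM · Compound dosing – one concentration, 3.6 µM, in 0.4% DMSO · Schedule – compound incubation 1 h at room temperature, readout 45 min post-stimulation · Technique – fluorescence, membrane potential probe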
NPY-Y1 antag ct – antagonizes human NPY-Y1, counter-screen to NPY-Y2 antagonists | cell-based NPY-Y1 antagonism counterscreen | 710 tested, 19% active | inhibition, % at 3.6 µM | shares compounds with NPY-Y2 antag; in the data active means inhibition above about 20%;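 further: cells challenged with NPY then isoproterenol with cAMP sensed through a CNG channel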
NPY2 antag conf – human NPY-Y2 antagonism, confirmation. shares compounds with NPY-Y2 antag. HEK293 NPY-Y2 CNG channel, membrane potential fluorescence. inhibition, % at 2.8 µM. 710 tested, 32% active. AID 1257;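 active means mean inhibition of triplicate wells above the hit cutoff set in the primary screen, cut at about 17% in these data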;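 further: 0% = DMSO with NPY challenge and 100% = BIIE0246 high control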
An asterisk follows results filed as active; nt = not tested or not shown. Rows were chosen to be rich in hits. Some 2.3% of all compounds tested hit in one or more screens of this group.

SMILES	NPY-Y1 PAM-ag	NPY2 pot ag	Tb hexokinase	NPY-Y2 antag	m-calpain inh	NPY Y1 blocker	NPY-Y1 antag ct	NPY2 antag conf
COc1cccc(C(c2nnnn2Cc2ccccc2)N2CCN(C3CCCC3)CC2)c1OC (configuration not stated)	-33.6	-12.2	0.4	18.4*	-2.4	0.5	6.5	6.4
O=C(CSc1nc2ccccc2c(=O)n1-c1ccccc1)N1CCCc2ccccc21	4.7	-7.9	-2.6	6.8	-7.3	4.5	nt	nt
Cc1ccc(-n2c(C)cc(C)c(C#N)c2=O)cc1C	20.5	3.0	-11.1	nt	-40.5	9.0	nt	nt
Cc1ccc(C(c2nnnn2CCc2ccccc2)N2CCC(C)CC2)cc1 (configuration not stated)	-6.5	8.8	5.9	10.0	28.2	1.6	nt	nt
CCc1ccc(CNC(=O)Cn2nc(-c3ccccc3)ccc2=O)cc1	-12.9	-4.6	-1.5	nt	-20.3	3.8	nt	nt
Cc1ccc(-c2n[nH]c(=S)n2/N=C/c2c(C)nn(-c3ccccc3)c2C)cc1	7.9	-7.1	-1.4	7.2	33.6	-1.9	nt	nt
COc1ccc(-n2c(COc3cccc4ccccc34)nnc2SC(C)C(=O)O)cc1 (configuration not stated)	9.4	-0.5	0.5	nt	-10.5	5.5	nt	nt
CCOc1nc(SCCOc2ccccc2)nc(N(C)C)n1	-19.7	-7.5	0.1	23.4*	19.6	-0.2	10.3	12.8
CCN(CC)S(=O)(=O)c1cccc(-c2n[nH]c(=S)n2/N=C/c2ccc(Br)cc2)c1	-23.9	-0.5	-4.6	19.1*	-17.5	8.3	8.7	8.1
Cc1ccc(NC(=O)C(=O)NCCOc2ccc(Cl)cc2)c(C)c1	-5.7	-7.6	-2.4	21.5*	-2.0	4.2	14.2	20.1*
O=C(NCc1ccccn1)c1cc(-c2ccc(Cl)cc2)nc2ccccc12	-30.1	8.3	-3.7	26.8*	-17.7	11.7	4.0	4.3
Clc1cccc(-c2nnc(SCc3nc4ccccc4[nH]3)n2Cc2ccco2)c1	-26.9	-36.9	9.3	4.0	8.1	14.1	nt	nt
COc1cccc(C2=CC(c3cccs3)n3nnnc3N2)c1 (configuration not stated)	-4.4	3.4	-13.8	9.8	67.6*	17.2	nt	nt
O=C(CSc1nc(CCC2CCCC2)nc2ccccc12)NCc1ccc2c(c1)OCO2	3.1	-6.5	1.1	4.0	23.9	0.0	nt	nt
C/C(=C\C(=O)c1ccncc1)Nc1ccccc1O	7.8	11.5	-21.1	17.8*	1.1	1.5	1.2	7.5
Oc1ccccc1-c1cc(-c2ccco2)[nH]n1	12.0	-0.6	-3.3	-0.5	-11.7	-5.8	nt	nt
COCCOC(=O)c1[nH]c2c(c1C)C(=O)CC(c1cc(OC)ccc1OC)C2 (configuration not stated)	-3.0	10.6	-6.8	5.1	-25.4	5.1	nt	nt
COc1ccc(C(=O)NCc2nnc(SCC(=O)N3CCc4ccccc43)n2Cc2ccccc2)cc1	-3.3	3.1	31.5	0.1	-34.7	4.0	nt	nt
Cc1ccc(/C(=N/Nc2nc3ccccc3s2)C2=C(O)c3ccccc3C2=O)cc1	-3.2	-9.3	-28.6	nt	-10.1	20.3*	nt	nt
CCOc1ccc2c(c1)C(N(CCN1CCOCC1)C(=O)Nc1ccccc1)CC(C)(C)O2 (configuration not stated)	-1.6	5.9	-14.3	nt	-22.0	-3.6	nt	nt
O=C(Nc1cccc([N+](=O)[O-])c1)c1ccncc1	2.4	-1.1	-5.9	1.2	3.6	-2.5	nt	nt
O=C(CCCOc1ccccc1)Nc1ccncc1	-0.1	-8.2	-5.2	2.1	-0.1	-2.9	nt	nt
COc1cc(/C=N/n2cnnc2)ccc1OCc1ccc(C)cc1	-41.6	-19.8	-16.2	39.7*	-15.4	18.5	16.1	31.8*
O=C(NC1CCCCC1)C(c1ccc2ncccc2c1)N(Cc1ccc2c(c1)OCO2)C(=O)c1cccs1 (configuration not stated)	6.5	-1.5	-4.0	23.7*	-233.8	19.7	20.3*	11.2

Screening results (PubChem)
